ChEMBL document CHEMBL4257579, “Analogs of penfluridol as chemotherapeutic agents with reduced central nervous system activity” (Bioorg Med Chem Lett, 2018)

Tests used:
D(2) dopamine receptor [1] = biological target: T1, D(2) dopamine receptor (Homo sapiens, UniProt P14416); assay: Displacement of [3H]N-methylspiperone from human dopamine D2 receptor expressed in stable fibroblast cells by radioligand binding assay; assay type: cell-based
[2] = biological target: T2, Sodium-dependent noradrenaline transporter (Homo sapiens, UniProt P23975); assay: Displacement of [3H]Nisoxetine from human NET expressed in HEK cells by radioligand binding assay; assay type: cell-based
D(2) dopamine receptor [3] = biological target: T1, D(2) dopamine receptor; assay: Displacement of [3H]N-methylspiperone from human dopamine D2 receptor expressed in stable fibroblast cells by radioligand binding assay relative to control; assay type: cell-based; parameters: concentration or dose not given beside the values; conditions: concentration not given here
D(1B) dopamine receptor [4] = biological target: T3, D(1B) dopamine receptor (Homo sapiens, UniProt P21918); assay: Displacement of [3H]SCH23390 from human dopamine D5 receptor expressed in HEK293T cells by radioligand binding assay; assay type: cell-based
[5] = biological target: Sodium-dependent serotonin transporter (Homo sapiens, UniProt P31645); assay: Displacement of [3H]Citalopram from human SERT expressed in HEK cells by radioligand binding assay relative to control; assay type: cell-based
[6] = biological target: 5-hydroxytryptamine receptor 2A (Homo sapiens, UniProt P28223); assay: Displacement of [3H]Ketanserin from 5-HT2A receptor (unknown origin) by radioligand binding assay
[7] = biological target: T4, D(4) dopamine receptor (Homo sapiens) (UniProt P21917); assay: Displacement of [3H]N-methylspiperone from human dopamine D4 receptor by radioligand binding assay relative to control; parameters: concentration or dose not given beside the values; conditions: concentration not given here
T4 sequence (whole entry): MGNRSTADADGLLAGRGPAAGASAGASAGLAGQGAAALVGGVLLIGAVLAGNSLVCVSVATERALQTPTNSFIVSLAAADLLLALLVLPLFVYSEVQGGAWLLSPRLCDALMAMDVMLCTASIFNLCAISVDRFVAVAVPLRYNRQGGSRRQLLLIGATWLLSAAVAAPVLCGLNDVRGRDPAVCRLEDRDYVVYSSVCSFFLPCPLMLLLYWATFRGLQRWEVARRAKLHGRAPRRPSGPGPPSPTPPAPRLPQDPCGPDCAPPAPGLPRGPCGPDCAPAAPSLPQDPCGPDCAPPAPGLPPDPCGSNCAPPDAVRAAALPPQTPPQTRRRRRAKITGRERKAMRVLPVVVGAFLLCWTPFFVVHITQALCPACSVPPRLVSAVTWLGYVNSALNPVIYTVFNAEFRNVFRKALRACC

[8] = biological target: 5-hydroxytryptamine receptor 1D (Homo sapiens, UniProt P28221); assay: Displacement of [3H]5-CT from human 5-HT1D receptor expressed in HEK293T cells by radioligand binding assay relative to control; assay type: cell-based; parameters: concentration or dose not given beside the values; conditions: concentration not given here
D(1A) dopamine receptor = D(1A) dopamine receptor (Homo sapiens, UniProt P21728); assay: Displacement of [3H]SCH23390 from human dopamine D1 receptor expressed in HEK293T cells by radioligand binding assay; assay type: cell-based
[9] = biological target: Delta-type opioid receptor (Homo sapiens, UniProt P41143); assay: Displacement of [3H]DADLE from human DOR expressed in HEK cells by radioligand binding assay relative to control; assay type: cell-based; parameters: concentration or dose not given beside the values; conditions: concentration not given here
D(3) dopamine receptor = D(3) dopamine receptor (Homo sapiens, UniProt P35462); assay: Displacement of [3H]N-methylspiperone from human dopamine D3 receptor expressed in HEK293T cells by radioligand binding assay; assay type: cell-based
[10] = biological target: T5, 5-hydroxytryptamine receptor 2B (Homo sapiens, UniProt P41595); assay: Displacement of [3H]LSD from human 5-HT2B receptor expressed in HEK cells by radioligand binding assay; assay type: cell-based; conditions: read-out: Ki
NIH3T3 [11] = assay: Cytotoxicity against mouse NIH/3T3 cells assessed as reduction in cell viability after 48 hrs by MTT assay; assay type: cell-based; conditions: NIH3T3, 48 h
Method in brief: (§1)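 Cells exposed to compounds; viability read at 24, 48 and 72 h. Every experiment run in triplicate.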

Histamine H1 receptor = Histamine H1 receptor (Homo sapiens, UniProt P35367); assay: Displacement of [3H]Pyrilamine from human H1 receptor expressed in HEK cells by radioligand binding assay; assay type: cell-based; conditions: read-out: Ki
[12] = biological target: T6, 5-hydroxytryptamine receptor 1A (Homo sapiens) (UniProt P08908); assay: Displacement of [3H]-Way100635 from human 5HT1A receptor expressed in stable CHO cell membranes by radioligand binding assay relative to control; parameters: concentration or dose not given beside the values; conditions: concentration not given here
T6 sequence (whole entry): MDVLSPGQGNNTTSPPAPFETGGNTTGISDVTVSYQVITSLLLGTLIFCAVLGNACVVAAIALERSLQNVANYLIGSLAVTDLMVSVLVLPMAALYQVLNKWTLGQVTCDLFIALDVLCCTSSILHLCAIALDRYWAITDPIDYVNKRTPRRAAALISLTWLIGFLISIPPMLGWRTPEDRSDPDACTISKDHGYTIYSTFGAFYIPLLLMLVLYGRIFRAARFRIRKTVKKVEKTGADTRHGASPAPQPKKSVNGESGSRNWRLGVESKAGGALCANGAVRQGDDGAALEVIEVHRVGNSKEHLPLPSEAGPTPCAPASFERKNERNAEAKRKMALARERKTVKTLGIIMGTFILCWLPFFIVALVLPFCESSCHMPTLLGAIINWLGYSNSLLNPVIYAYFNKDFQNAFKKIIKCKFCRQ

[13] = biological target: Kappa-type opioid receptor (Homo sapiens, UniProt P41145); assay: Displacement of [3H]U69593 from KOR (unknown origin) expressed in HEK cells by radioligand binding assay; assay type: cell-based
[14] = biological target: 5-hydroxytryptamine receptor 6 (Homo sapiens, UniProt P50406); assay: Displacement of [3H]LSD from human 5-HT6 receptor expressed in HEK cells by radioligand binding assay relative to control; assay type: cell-based; parameters: concentration or dose not given beside the values; conditions: concentration not given here
Histamine H2 receptor [15] = biological target: T7, Histamine H2 receptor (Homo sapiens, UniProt P25021); assay: Displacement of [3H]Cimetidine from human H2 receptor expressed in HEK cells by radioligand binding assay; assay type: cell-based
NIH3T3 [16] = assay: Cytotoxicity against mouse NIH/3T3 cells assessed as reduction in cell viability after 72 hrs by MTT assay; assay type: cell-based; conditions: NIH3T3, 72 h; method in brief: as §1
MDA-MB-231 [17] = assay: Cytotoxicity against human MDA-MB-231 cells assessed as reduction in cell viability after 72 hrs by MTT assay; assay type: functional, cell-based; conditions: MDA-MB-231, 72 h; method in brief: as §1
D(1B) dopamine receptor [18] = biological target: T3, D(1B) dopamine receptor; assay: Displacement of [3H]SCH23390 from human dopamine D5 receptor expressed in HEK293T cells by radioligand binding assay relative to control; assay type: cell-based; parameters: concentration or dose not given beside the values; conditions: concentration not given here
MDA-MB-231 [19] = assay: Cytotoxicity against human MDA-MB-231 cells assessed as reduction in cell viability after 24 hrs by MTT assay; assay type: functional, cell-based; conditions: MDA-MB-231, 24 h; method in brief: as §1
[20] = biological target: T2, Sodium-dependent noradrenaline transporter; assay: Displacement of [3H]Nisoxetine from human NET expressed in HEK cells by radioligand binding assay relative to control; assay type: cell-based
[21] = biological target: T5, 5-hydroxytryptamine receptor 2B; assay: Displacement of [3H]LSD from human 5-HT2B receptor expressed in HEK cells by radioligand binding assay relative to control; assay type: cell-based; parameters: concentration or dose not given beside the values; conditions: concentration not given here
Histamine H2 receptor [22] = biological target: T7, Histamine H2 receptor; assay: Displacement of [3H]Cimetidine from human H2 receptor expressed in HEK cells by radioligand binding assay relative to control; assay type: cell-based; parameters: concentration or dose not given beside the values; conditions: concentration not given here
[23] = Drug distribution in C57BL/6J mouse lung at 5 mg/kg, ip treated daily for 7 consecutive days measured after 24 hrs post last dose by LC/MS/MS analysis; assay type: ADME, organism-based; conditions: in vivo
Method in brief: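 Female C57BL6 mice dosed 5 mg/kg i.p. once daily for seven consecutive days; sacrificed 24 h after last injection, organs stored at −80 °C. Plasma, brain, lungs and adipose tissue analysed by LC-MS/MS for drug concentration (nM); n = 5.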

Kappa-type opioid receptor, sequence (P41145 whole entry): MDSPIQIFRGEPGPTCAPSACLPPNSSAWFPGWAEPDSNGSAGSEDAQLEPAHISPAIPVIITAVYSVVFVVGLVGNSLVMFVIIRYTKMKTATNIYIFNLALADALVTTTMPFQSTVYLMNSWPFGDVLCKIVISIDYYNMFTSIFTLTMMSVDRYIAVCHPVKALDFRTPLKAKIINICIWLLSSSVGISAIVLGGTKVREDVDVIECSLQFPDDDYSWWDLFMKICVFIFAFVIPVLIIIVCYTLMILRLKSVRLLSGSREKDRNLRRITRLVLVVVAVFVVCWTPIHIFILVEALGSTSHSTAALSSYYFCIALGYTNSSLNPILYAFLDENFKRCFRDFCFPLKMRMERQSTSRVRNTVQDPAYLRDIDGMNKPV
D(1A) dopamine receptor, sequence (P21728 whole entry): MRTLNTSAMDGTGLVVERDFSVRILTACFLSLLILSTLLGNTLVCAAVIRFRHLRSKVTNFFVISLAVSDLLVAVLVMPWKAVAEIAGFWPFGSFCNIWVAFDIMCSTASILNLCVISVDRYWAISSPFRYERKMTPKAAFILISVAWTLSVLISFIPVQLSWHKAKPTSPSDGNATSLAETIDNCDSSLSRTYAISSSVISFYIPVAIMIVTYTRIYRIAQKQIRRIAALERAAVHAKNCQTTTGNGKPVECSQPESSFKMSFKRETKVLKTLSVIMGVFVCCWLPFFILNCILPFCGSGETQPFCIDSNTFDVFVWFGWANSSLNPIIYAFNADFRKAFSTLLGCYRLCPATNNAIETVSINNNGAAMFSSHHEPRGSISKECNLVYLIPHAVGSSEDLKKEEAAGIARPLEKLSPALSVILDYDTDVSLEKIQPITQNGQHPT
T3 sequence (P21918 whole entry): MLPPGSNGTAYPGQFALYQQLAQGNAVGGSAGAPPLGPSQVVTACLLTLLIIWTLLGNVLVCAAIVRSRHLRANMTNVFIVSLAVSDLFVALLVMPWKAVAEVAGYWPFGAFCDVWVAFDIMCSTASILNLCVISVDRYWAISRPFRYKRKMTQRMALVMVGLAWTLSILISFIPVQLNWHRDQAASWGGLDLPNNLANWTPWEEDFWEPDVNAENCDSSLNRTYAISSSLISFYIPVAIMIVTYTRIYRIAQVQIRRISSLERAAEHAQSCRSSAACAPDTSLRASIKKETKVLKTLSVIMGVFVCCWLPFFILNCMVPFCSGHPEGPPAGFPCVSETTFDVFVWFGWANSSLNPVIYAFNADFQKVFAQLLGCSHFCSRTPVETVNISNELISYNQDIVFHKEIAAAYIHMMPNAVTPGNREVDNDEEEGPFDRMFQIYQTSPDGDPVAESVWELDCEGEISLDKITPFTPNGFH
Delta-type opioid receptor, sequence (P41143 whole entry): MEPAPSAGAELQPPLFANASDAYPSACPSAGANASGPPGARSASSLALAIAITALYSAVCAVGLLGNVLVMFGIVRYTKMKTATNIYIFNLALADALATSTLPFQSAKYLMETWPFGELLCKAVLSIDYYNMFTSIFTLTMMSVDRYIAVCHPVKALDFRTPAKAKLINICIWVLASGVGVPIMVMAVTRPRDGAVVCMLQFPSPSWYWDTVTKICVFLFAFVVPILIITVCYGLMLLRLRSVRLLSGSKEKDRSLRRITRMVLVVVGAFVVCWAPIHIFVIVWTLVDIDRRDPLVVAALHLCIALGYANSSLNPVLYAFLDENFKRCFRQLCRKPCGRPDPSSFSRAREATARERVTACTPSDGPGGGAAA
5-hydroxytryptamine receptor 6, sequence (P50406 whole entry): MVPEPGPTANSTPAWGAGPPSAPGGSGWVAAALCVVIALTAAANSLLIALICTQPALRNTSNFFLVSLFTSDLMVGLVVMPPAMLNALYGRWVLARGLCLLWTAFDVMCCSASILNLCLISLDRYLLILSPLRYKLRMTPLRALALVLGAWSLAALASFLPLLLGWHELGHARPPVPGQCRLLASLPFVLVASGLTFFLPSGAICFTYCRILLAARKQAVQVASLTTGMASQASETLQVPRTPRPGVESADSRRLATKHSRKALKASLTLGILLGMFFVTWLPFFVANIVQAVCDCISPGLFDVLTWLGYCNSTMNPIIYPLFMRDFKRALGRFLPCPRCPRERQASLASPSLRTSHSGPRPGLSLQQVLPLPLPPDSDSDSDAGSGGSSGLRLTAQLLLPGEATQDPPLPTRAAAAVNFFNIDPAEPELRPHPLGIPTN
5-hydroxytryptamine receptor 1D, sequence (P28221 whole entry): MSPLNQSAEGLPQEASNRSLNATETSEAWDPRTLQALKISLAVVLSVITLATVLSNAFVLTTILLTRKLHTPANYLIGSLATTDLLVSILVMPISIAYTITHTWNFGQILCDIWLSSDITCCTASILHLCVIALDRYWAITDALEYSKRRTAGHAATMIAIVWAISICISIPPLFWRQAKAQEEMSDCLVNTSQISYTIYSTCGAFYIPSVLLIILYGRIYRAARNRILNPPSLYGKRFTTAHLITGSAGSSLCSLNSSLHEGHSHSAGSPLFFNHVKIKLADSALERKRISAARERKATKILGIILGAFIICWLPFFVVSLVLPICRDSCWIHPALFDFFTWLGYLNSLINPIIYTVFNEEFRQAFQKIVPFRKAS
T5 sequence (P41595 whole entry): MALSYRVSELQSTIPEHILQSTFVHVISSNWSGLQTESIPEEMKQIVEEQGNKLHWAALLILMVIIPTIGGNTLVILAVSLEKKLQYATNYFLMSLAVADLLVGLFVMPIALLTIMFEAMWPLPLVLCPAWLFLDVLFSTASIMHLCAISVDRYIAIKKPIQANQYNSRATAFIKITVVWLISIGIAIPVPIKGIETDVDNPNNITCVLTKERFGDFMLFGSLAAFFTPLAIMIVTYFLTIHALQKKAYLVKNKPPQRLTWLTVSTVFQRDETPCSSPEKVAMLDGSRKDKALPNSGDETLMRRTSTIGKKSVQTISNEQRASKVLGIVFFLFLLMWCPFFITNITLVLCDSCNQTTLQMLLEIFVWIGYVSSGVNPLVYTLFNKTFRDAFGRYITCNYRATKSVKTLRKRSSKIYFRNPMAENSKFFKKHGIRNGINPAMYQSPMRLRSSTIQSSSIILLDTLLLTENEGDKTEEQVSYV
Sodium-dependent serotonin transporter, sequence (P31645 whole entry): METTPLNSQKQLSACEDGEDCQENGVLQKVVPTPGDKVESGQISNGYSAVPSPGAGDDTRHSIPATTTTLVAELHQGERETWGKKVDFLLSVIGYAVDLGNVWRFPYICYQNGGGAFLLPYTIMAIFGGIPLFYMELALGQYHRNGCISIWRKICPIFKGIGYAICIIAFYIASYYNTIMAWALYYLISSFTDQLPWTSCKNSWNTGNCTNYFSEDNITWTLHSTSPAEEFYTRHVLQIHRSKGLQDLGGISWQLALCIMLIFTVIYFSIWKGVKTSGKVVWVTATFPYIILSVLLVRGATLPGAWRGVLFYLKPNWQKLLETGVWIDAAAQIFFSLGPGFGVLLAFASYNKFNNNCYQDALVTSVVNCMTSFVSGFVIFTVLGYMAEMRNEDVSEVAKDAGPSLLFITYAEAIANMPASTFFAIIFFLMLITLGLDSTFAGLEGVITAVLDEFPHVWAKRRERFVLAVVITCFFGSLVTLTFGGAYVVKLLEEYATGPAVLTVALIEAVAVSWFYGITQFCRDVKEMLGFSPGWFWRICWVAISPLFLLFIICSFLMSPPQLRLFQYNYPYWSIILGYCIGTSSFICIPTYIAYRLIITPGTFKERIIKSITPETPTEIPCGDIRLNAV
T1 sequence (P14416 whole entry): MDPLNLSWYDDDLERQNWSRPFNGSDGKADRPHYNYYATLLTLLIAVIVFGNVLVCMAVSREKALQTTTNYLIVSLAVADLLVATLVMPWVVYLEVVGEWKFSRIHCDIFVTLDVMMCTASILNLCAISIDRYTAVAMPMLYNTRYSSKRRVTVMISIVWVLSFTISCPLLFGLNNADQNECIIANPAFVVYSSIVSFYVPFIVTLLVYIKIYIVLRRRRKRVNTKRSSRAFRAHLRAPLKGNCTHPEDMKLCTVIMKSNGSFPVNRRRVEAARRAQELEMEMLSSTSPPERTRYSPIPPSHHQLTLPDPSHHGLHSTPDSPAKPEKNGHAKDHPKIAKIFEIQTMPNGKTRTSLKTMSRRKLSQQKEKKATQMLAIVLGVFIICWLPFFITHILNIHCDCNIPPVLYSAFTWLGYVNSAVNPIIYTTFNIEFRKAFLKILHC
D(3) dopamine receptor, sequence (P35462 whole entry): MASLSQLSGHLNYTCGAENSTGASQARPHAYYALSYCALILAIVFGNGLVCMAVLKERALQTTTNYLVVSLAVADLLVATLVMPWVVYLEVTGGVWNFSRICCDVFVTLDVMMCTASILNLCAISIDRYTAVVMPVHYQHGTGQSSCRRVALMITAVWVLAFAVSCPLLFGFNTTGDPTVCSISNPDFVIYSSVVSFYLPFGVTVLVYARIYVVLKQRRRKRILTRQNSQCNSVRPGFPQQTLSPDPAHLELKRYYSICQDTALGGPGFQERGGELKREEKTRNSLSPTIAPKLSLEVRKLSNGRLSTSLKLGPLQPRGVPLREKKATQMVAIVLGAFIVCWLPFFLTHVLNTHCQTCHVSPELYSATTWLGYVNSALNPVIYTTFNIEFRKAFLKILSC
5-hydroxytryptamine receptor 2A, sequence (P28223 whole entry): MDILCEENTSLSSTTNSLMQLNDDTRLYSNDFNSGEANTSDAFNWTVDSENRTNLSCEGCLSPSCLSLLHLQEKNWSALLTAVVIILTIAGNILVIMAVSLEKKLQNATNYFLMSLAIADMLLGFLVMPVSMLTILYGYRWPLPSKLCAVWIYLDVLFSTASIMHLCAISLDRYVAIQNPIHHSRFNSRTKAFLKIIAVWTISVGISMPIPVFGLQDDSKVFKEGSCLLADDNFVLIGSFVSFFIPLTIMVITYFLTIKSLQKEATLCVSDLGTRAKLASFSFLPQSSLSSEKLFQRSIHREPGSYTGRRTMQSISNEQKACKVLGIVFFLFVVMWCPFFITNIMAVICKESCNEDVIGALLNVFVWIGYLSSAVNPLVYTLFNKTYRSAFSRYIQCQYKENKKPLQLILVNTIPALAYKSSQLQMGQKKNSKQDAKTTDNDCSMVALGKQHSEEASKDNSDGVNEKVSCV

Q: Which results are given for `OC1(c2ccc(Cl)c(C(F)(F)F)c2)CCN(CCCN(c2ccc(F)cc2)c2ccc(F)cc2)CC1`?
A: Ki (D(2) dopamine receptor [1]): 148 nM; Ki [2]: 902 nM; inhibition (D(2) dopamine receptor [3]): 66.4%; Ki (D(1B) dopamine receptor [4]): 437 nM; inhibition (INH) [5]: 82.5%; Ki [6]: 164 nM; inhibition [7]: 76.5%; inhibition [8]: 80.7%; Ki (D(1A) dopamine receptor): 300 nM; inhibition [9]: 65.9%; Ki (D(3) dopamine receptor): 474 nM; Ki [10]: 177 nM; IC50 (NIH3T3 [11]): 5600 nM; Ki (Histamine H1 receptor): 814 nM; inhibition [12]: 94.2%; Ki [13]: 667 nM; inhibition [14]: 86.4%; Ki (Histamine H2 receptor [15]; read-out: Ki): 252 nM; IC50 (NIH3T3 [16]): 4000 nM; IC50 (MDA-MB-231 [17]): 3500 nM; inhibition (D(1B) dopamine receptor [18]): 100%; IC50 (MDA-MB-231 [19]): 6700 nM; inhibition (INH) [20]: 97.4%; inhibition [21]: 95.5%; inhibition (Histamine H2 receptor [22]): 98.3%

Q: What does the source list for `COc1ccc(N(CCCCN2CCC(O)(c3ccc(Cl)c(C(F)(F)F)c3)CC2)c2ccc(OC)cc2)cc1`?
A: Ki (D(2) dopamine receptor [1]): 417 nM; Ki [2]: 1440 nM; inhibition (D(2) dopamine receptor [3]): 60%; Ki (D(1B) dopamine receptor [4]): 623 nM; inhibition (INH) [5]: 94%; Drug uptake [23]: Active; Ki [6]: 900 nM; inhibition [7]: 73%; inhibition [8]: 78.8%; Ki (D(1A) dopamine receptor): 10000 nM; inhibition [9]: 77.6%; Ki (D(3) dopamine receptor): 437 nM; Ki [10]: 729 nM; IC50 (NIH3T3 [11]): 11000 nM; Ki (Histamine H1 receptor): 7030 nM; inhibition [12]: 57.3%; Ki [13]: 10000 nM; inhibition [14]: 50%; Ki (Histamine H2 receptor [15]): Not Active; IC50 (NIH3T3 [16]): 11200 nM; IC50 (MDA-MB-231 [17]): 5400 to 7100 nM; inhibition (D(1B) dopamine receptor [18]): 83.5%; IC50 (MDA-MB-231 [19]): 8100 nM; inhibition (INH) [20]: 86.4%; inhibition [21]: 77.5%

Q: Which Ki (D(2) dopamine receptor [1]) does the source give for `OC1(c2ccc(Cl)c(C(F)(F)F)c2)CCN(CCCC(c2ccc(F)cc2)c2ccc(F)cc2)CC1` [PENFLURIDOL] here?
A: 159 nM

Q: And the Ki [2]?
A: 588 nM

Q: And the inhibition (D(2) dopamine receptor [3])?
A: 71.5%

Q: What about the Ki (D(1B) dopamine receptor [4]) of the same compound?
A: 125 nM

Q: What about the “inhibition (INH)” value [5] of the same compound?
A: 92.7%

Q: And the Drug uptake [23]?
A: Active

Q: What about the Ki [6] of the same compound?
A: 361 nM

Q: And the inhibition [7]?
A: 77.6%

Q: What about the inhibition [8] of the same compound?
A: 91.3%

Q: And the Ki (D(1A) dopamine receptor)?
A: 147 nM

Q: And the inhibition [9]?
A: 89.1%

Q: What about the Ki (D(3) dopamine receptor) of the same compound?
A: 136 nM

Q: And the Ki [10]?
A: 184 nM

Q: And the IC50 (NIH3T3 [11])?
A: 6090 nM

Q: And the inhibition [12]?
A: 100%

Q: What about the inhibition [14] of the same compound?
A: 96%

Q: And the IC50 (NIH3T3 [16])?
A: 6010 nM

Q: And the IC50 (MDA-MB-231 [17])?
A: 5100 nM

Q: And the inhibition (D(1B) dopamine receptor [18])?
A: 82.9%

Q: What about the IC50 (MDA-MB-231 [19]) of the same compound?
A: 6100 nM

Q: What about the “inhibition (INH)” value [20] of the same compound?
A: 86.2%

Q: What about the inhibition [21] of the same compound?
A: 97.3%

Q: What about the inhibition (Histamine H2 receptor [22]) of the same compound?
A: 98.4%

Q: Which results are given for `OC1(c2ccc(Cl)c(C(F)(F)F)c2)CCN(CCCCC(c2ccc(F)cc2)c2ccc(F)cc2)CC1`?
A: Ki (D(2) dopamine receptor [1]): 194 nM; Ki [2]: 77 nM; inhibition (D(2) dopamine receptor [3]): 99.2%; Ki (D(1B) dopamine receptor [4]): 529 nM; inhibition (INH) [5]: 92.5%; Drug uptake [23]: Active; Ki [6]: 1000 nM; inhibition [7]: 96.9%; inhibition [8]: 79.3%; Ki (D(1A) dopamine receptor): 798 nM; inhibition [9]: 84.5%; Ki (D(3) dopamine receptor): 209 nM; Ki [10]: 423 nM; IC50 (NIH3T3 [11]): 5300 nM; inhibition [12]: 85%; Ki [13]: 2670 nM; inhibition [14]: 80%; Ki (Histamine H2 receptor [15]; read-out: Ki): 546 nM; IC50 (NIH3T3 [16]): 4100 nM; IC50 (MDA-MB-231 [17]): 4800 nM; inhibition (D(1B) dopamine receptor [18]): 88.2%; IC50 (MDA-MB-231 [19]): 5300 nM; inhibition (INH) [20]: 98.3%; inhibition [21]: 93.3%; inhibition (Histamine H2 receptor [22]): 94%
